Assay outcomes as filed in PubChem BioAssay.
Shown are actives, neighbours in structure and some others; about 4.6% of the full set was active somewhere.
OX1R antag-1 = antagonists of human orexin 1 receptor (OX1R) | Orexin/Hypocretin receptor type 1 (Homo sapiens), O43613 | OX1R-expressing cells, FRET antagonist read-out | inhibition, % at 6.6 µM | 1.8% of 330,000 active | AID 485270, 2010; in the data active = inhibition mostly above about 38%, no sharp cut-off; inactive = mostly below about 40%;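 also: 0% = agonist challenge alone and 100% = reference antagonist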
OX1R antag-2 = OX1R (HCRTR1) antagonists, primary screen, fluorescence, CHO/OX1R cells, Fluo-8 calcium, orexin A | Orexin/Hypocretin receptor type 1 (Homo sapiens), O43613 | 0.43% of 330,000 active | inhibition, % at 5 µM | Fluo-8 calcium fluorescence;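 active = inhibition above its plate's threshold, mean inhibition of all tested compounds on the plate plus 3 SD, cut at about 37% in these data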;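 also: 0% = orexin A challenge wells and 100% = SB-334867-A antagonist wells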
TAAR1 antagonist = human TAAR1 antagonists, primary screen, Fluo-8 calcium fluorescence, CHO RD-HGA16 cells; Trace amine-associated receptor 1 (Homo sapiens), Q96RJ0; antagonist; inhibition, % at 3 µM; 1.5% of 360,000 active; AID 624466, 2012;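 active = inhibition above a per-plate cutoff, the mean inhibition of test compounds on that plate plus 3 SD, cut at about 49% in these data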;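 also: 0% = DMSO plus EC80 beta-PEA response and 100% = DMSO alone without agonist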
Target sequence (Q96RJ0 whole entry, looked up): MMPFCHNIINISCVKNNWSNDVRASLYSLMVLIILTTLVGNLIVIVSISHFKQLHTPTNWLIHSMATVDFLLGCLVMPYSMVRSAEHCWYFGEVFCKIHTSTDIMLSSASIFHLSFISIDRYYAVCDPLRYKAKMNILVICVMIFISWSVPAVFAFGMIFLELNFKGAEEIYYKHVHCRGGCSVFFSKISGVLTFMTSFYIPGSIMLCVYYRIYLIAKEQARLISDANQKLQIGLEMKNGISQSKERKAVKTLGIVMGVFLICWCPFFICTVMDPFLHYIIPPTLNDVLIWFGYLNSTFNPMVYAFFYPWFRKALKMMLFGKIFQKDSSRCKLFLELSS
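Test system – hTAAR1-expressing CHO RD-HGA16 cells, Gα16-coupled · Reagent – β-PEA at EC80 concentration, post-compound challenge · Compound dosing – 3 µM, single point · Timing – 140 s kinetic read after compound, 140 s after agonist · Detection – Fluo-8 intracellular calcium dye fluorescence, real-time kinetic reads · Control set – DMSO and EC80 PEA controls · Repeats – n of 1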
GPR7 antagonist = GPR7 receptor antagonists, primary screen, cell-based, fluorescence, single concentration; Neuropeptides B/W receptor type 1 (Homo sapiens), P48145; GPR7-expressing cells, fluorescence antagonist assay; inhibition, % at 4.4 µM; 1.1% of 290,000 active; AID 1861, 2009; in the data active = inhibition above about 16%, passing the limit was not always enough;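 also: cells stimulated with the agonist NPW; 0% = agonist with vehicle and 100% = vehicle without agonist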
Target sequence (P48145 whole entry, looked up): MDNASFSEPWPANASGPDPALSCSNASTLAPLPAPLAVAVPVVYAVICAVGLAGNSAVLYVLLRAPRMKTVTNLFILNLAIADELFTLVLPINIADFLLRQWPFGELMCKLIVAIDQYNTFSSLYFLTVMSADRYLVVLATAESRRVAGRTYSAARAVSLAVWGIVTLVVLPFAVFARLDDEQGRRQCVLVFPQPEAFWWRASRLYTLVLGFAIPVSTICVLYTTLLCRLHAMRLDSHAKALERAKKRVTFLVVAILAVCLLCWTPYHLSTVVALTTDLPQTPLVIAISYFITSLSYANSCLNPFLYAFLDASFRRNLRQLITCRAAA
CHO parental Ca = ATP-evoked calcium signal inhibitors, parental CHO, primary screen, counter-screen for OX1R antagonist project, cell-based, fluorescence, Fluo-8 calcium dye; parental CHO-K1, ATP-induced calcium, Fluo-8 fluorescence; inhibition, % at 5.6 µM; 0.63% of 330,000 active;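 active = inhibition above that plate's mean sample inhibition plus 3 SD, cut at about 26% in these data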;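 also: 0% = ATP-challenged DMSO wells and 100% = DMSO wells without ATP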
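Measured by: calcium-sensitive Fluo-8 fluorescence / Test system: CHO parental line / Controls: ATP-challenged DMSO wells low, unchallenged DMSO wells high / Measure: % inhibition / Compound: single nominal dose of 5.6 µM per compound / Replicates: single well per compound, no replicates / Reagent: ATP as calcium-mobilizing challenge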
TAAR1 ag = human TAAR1 agonists, primary screen, Fluo-8 calcium fluorescence, CHO RD-HGA16 cells. Trace amine-associated receptor 1 (Homo sapiens), Q96RJ0. vehicle wells 0%, saturating PEA agonist 100%. activation, % at 3 µM. 0.99% of 360,000 active;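 active = activation above the mean activation of all test compounds in the run plus 3 SD, cut at about 38% in these data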
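Test system: RD-HGA16 (CHO) cells co-expressing Gα16 and hTAAR1 | Doses: Single dose, 3 µM | Schedule: 17-24 h seeding, 75 min 37 °C dye, 30 min RT | Evaluation: % activation from peak over basal fluorescence ratio, DMSO-to-PEA scaled | Technique: Kinetic Fluo-8 calcium fluorescence | Benchmarks: Low control DMSO, high control PEA (EC100)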
An asterisk follows results filed as active; nt = not tested or not shown.

SMILES	OX1R antag-1	OX1R antag-2	TAAR1 antagonist	GPR7 antagonist	CHO parental Ca	TAAR1 ag
CCCCc1c(-c2ccccc2OC)ncn1C(C)c1ccc(Cl)cc1 (stereo not given)	nt	nt	-4.5	nt	nt	2.9
COc1ccc(CCn2c(=N)c(C(=O)NCC3CCCO3)cc3c(=O)n4cccc(C)c4nc32)cc1 (stereo not given)	35.0*	-38.0	11.3	-22.5	-16.7	3.7
CN(Cc1c(F)cccc1Cl)C(=O)c1ccc(NC(=O)CC2SC(N3CCCC3)=NC2=O)cc1 (stereo not given)	20.5	-22.0	-25.8	nt	-7.8	-2.0
Cc1ccc(S(=O)(=O)Nc2ccccc2-c2ccccc2NS(=O)(=O)c2ccc(C)cc2)cc1	58.8	-10.5	49.2*	20.9	-5.3	0.2
COCCN1C[C@@H](CO)O[C@@H](n2cnc3c(NC4CCC4)ncnc32)C1	nt	nt	-15.6	nt	nt	1.9
CC(NC(=O)COC(=O)c1cn(-c2ccccc2)nc1-c1cccs1)c1ccccc1 (stereo not given)	64.0*	10.4	19.7	-6.0	-6.9	9.1
Cc1nc(N)nc(N/N=C/c2ccccc2)n1	2.0	1.4	-3.3	-17.0	12.6	3.0
COc1ccc(-n2nc([N+](=O)[O-])c(=NCc3ccco3)n2O)cc1	43.3	0.6	3.5	1.9	7.0	7.8
COc1ccccc1C1=CC(=O)C[C@H](c2ccc(Cl)cc2)C1	-0.9	-13.3	49.8*	nt	-19.9	14.6
CC(=O)c1ccc(N(CC(=O)NC2CCCC2)C(=O)c2ccc(C)s2)cc1	15.6	4.9	5.4	20.8*	-4.0	1.6
O=C(COC(=O)c1cccc([N+](=O)[O-])c1)c1ccc(OCc2ccccc2)cc1	5.4	53.2*	-1.9	2.7	52.6*	0.5
COc1cccc(N=C2NC(=O)/C(=C/c3cc([N+](=O)[O-])ccc3O)S2)c1	-7.0	16.2	-6.4	-0.7	11.7	7.3
Cc1ccc(NC(=O)c2cc(N3C(=O)CCC3=O)ccc2N2CCOCC2)cc1	18.6	-11.8	3.2	14.9	-9.3	4.0
Nc1nc(=S)[nH]c2c1C1(CCCCC1)Cc1ccccc1-2	10.4	-1.4	12.6	-2.6	-5.6	-0.2
COc1ccc2c(c1)c(-c1csc(N)n1)c(C)n2C	46.2*	1.1	9.8	5.5	-5.4	-1.3
CC(=O)c1ccc(NC(=O)c2cccc(NC(=O)c3ccccc3)c2)cc1	-5.2	-20.2	50.2*	-7.8	5.0	12.1
Cc1[nH]c2ccccc2c1CCNC(=O)c1ccc2c(c1[N+](=O)[O-])C(=O)c1ccccc1C2=O	70.6*	-7.8	12.2	-7.2	-6.4	-3.0
Cc1ccc(C)c(N2CCN(C(=O)CCc3nc(-c4ccccc4C(F)(F)F)no3)CC2)c1	14.6	-8.9	68.3*	nt	-7.0	6.7
CCOc1ccc(NC(=O)Nc2ccc3c(c2)N(C)C(=O)CS3)cc1	14.1	-13.0	52.0*	-2.9	18.9	12.8
O=C1Nc2ccc(S(=O)(=O)N3CCCC3)c3cccc1c23	18.8	-8.2	-4.0	-0.5	-5.8	7.0
Cc1cccc(C)c1NC(=O)C1(C)CSCC(=O)N1Cc1cccc(C(F)(F)F)c1 (stereo not given)	nt	nt	-13.9	nt	nt	-1.5
CC(=O)Nc1ccc(NC(=O)COc2cccc3c2OC(C)(C)C3)cc1	6.6	-11.2	-1.3	-8.8	-23.4	2.3
COc1ccc(CN2C(=O)NC3(CCOc4ccccc43)C2=O)cc1F (stereo not given)	11.6	-27.2	8.7	17.9	-4.3	10.2
COc1ccc(/C=N/NC(=O)c2ccccc2OC)cc1COc1ccccc1[N+](=O)[O-]	24.5	-12.2	50.8*	0.6	-4.2	1.3
COc1ccccc1COCC(O)CNCCc1ccc(C(F)(F)F)cc1 (stereo not given)	-7.4	-16.2	-14.0	19.1	-10.8	13.1
SMILES	OX1R antag-1	OX1R antag-2	TAAR1 antagonist	GPR7 antagonist	CHO parental Ca	TAAR1 ag
CCOc1ccc(C(=O)/C=C/c2cn(CN3CCN(C)CC3)c3ccccc23)cc1	57.1*	13.7	10.3	9.5	-23.5	7.9
COC(=O)c1ccc(NC(=O)CSc2ccccc2)cc1	9.4	54.2*	-14.2	-2.5	53.7*	1.9
COc1ccc(CNC(=O)[C@]2(C)CCC[C@@]3(C)C4CC[C@@]5(C)C[C@]4(CCC32)CC5=O)cc1 (stereo not given in full)	-5.4	-20.3	48.7*	nt	-25.6	13.7
O=C(COC(=O)c1cc(S(=O)(=O)Nc2ccccc2Cl)ccc1O)Nc1ccc(F)c(F)c1F	34.5*	15.8	9.7	nt	-5.9	4.6
Cn1cc(S(=O)(=O)N2CCCC2)cc1C(=O)N1CCN(c2ccccc2)CC1	12.1	-19.0	-30.5	-7.8	2.0	1.7
O=C(Nc1ccccc1)Nc1ccc2c(c1)CCC2	nt	nt	-6.8	-1.6	nt	1.6
COc1cccc(CC2(CO)CCCN(Cc3cn[nH]c3-c3cc(C)ccc3C)C2)c1 (stereo not given)	5.3	-24.8	-3.0	3.2	-7.3	3.1
CC(C)(C)OC(=O)N[C@@H]1C=CC(=O)C1	nt	nt	-10.9	nt	nt	4.7
CCN(C(=O)c1ccnn1C)c1ccccc1	0.4	-3.8	-10.0	10.2	-3.7	9.3
CC(NC(=O)CNC(=O)c1sc2ccccc2c1Cl)c1cccnc1 (stereo not given)	19.0	-16.4	-2.6	9.1	-27.4	-1.8
O=C(Nc1ccc(-c2nc3ccccc3s2)c(OC(=O)c2ccccc2)c1)c1ccccc1	12.8	-12.4	-3.4	0.3	-6.9	1.9
CCC(CC)C(C(=O)NCc1ccccc1)N1CCN(c2cccc(C)c2C)CC1 (stereo not given)	nt	nt	-18.9	nt	nt	0.0
Cc1ccc(CN2CCCN(Cc3ccc(F)cc3Cl)S2(=O)=O)cc1	-1.6	-5.2	3.4	0.0	46.9*	2.3
CCCNC(=O)c1cc2c(c(-c3cccc(-c4cc5ccccc5o4)c3)n1)[C@H](CCO)N(C(=O)NC(C)C)C2	nt	nt	50.1*	nt	nt	5.0
CC(=O)OC[C@@H]1CN(Cc2cccc(C(F)(F)F)c2)C[C@H](n2cnc3c(NCc4ccco4)ncnc32)O1	nt	nt	56.5*	nt	nt	9.4
C[n+]1cc(C(=O)N2CCCCC2)ccc1/C=C/c1c[nH]c2ccccc12	69.3*	-0.2	1.5	-2.1	5.2	25.3
CC1CC(C)(C)CC2(C1)NC(=O)N(CC(=O)Nc1ccc3[nH]c(=O)[nH]c3c1)C2=O (stereo not given)	2.5	2.8	-16.4	nt	-3.8	1.4
O=S(=O)(c1cccs1)N1CCN(c2ccnc3cc(Cl)ccc23)CC1	8.1	-38.7	34.9	4.7	-14.5	0.3
Oc1ccc(N=Nc2ccc3c(c2)OCCO3)c2ncccc12	19.0	50.5*	79.1*	-4.3	50.8*	36.1
